{"source": "ChEMBL document CHEMBL4145474", "about": "“Discovery of novel piperonyl derivatives as diapophytoene desaturase inhibitors for the treatment of methicillin-, vancomycin- and linezolid-resistant Staphylococcus aureus infections” (Eur J Med Chem, 2018)", "key": {"[1]": {"molecular_target": "T1, 4,4'-diapophytoene desaturase (4,4'-diaponeurosporene-forming) (Staphylococcus aureus (strain Mu50 / ATCC 700699)) (UniProt Q99R76)", "T1 sequence (whole entry)": "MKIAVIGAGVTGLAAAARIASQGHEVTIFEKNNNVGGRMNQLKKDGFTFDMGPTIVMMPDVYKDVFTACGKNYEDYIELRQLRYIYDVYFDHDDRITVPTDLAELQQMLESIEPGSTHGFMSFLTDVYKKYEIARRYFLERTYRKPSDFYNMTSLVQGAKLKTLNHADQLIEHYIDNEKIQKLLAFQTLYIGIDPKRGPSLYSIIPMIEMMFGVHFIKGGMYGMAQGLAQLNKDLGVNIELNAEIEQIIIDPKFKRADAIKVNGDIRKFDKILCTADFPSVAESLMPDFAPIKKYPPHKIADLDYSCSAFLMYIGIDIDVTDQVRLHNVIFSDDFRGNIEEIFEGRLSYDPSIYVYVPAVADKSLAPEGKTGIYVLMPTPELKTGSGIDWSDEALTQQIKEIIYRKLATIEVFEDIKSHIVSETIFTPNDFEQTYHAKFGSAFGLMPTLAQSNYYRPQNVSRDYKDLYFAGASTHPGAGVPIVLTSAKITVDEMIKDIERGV", "experiment": "Inhibition of CrtN in vancomycin-intermediate methicillin-resistant Staphylococcus aureus Mu50 assessed as bacterial survival at 1 uM after 24 hrs by H2O2 killing assay (reference value: 23.33%)", "conditions": "Staphylococcus aureus subsp. aureus Mu50"}, "Staphylococcus aureus [2]": {"tested_on": "Staphylococcus aureus", "experiment": "Antibacterial activity against wild type Staphylococcus aureus Newman infected in BALB/c mouse assessed as decrease in bacterial load in mouse liver at 0.4 mg, ip bid administered 4.5 days […] bacterial infection measured after 90 hrs relative to control", "format": "functional", "outline": "(§1)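 Female BALB/c mice, 6-8 weeks old, infected retro-orbitally with 2.2 × 10⁷ CFU S. aureus Newman. Intraperitoneal dosing in 12 intervals: pre-treatment groups received a total of 50 or 200 mg/kg starting before infection; post-treatment groups received a total of 39 or 156 mg/kg starting 6 h after infection. Vehicle was ddH₂O. At 90 h post-infection, liver or kidney was homogenized in PBS/0.01% Triton X-100 and plated on TSA for CFU.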"}, "[3]": {"molecular_target": "T1, 4,4'-diapophytoene desaturase (4,4'-diaponeurosporene-forming) (Staphylococcus aureus (strain Mu50 / ATCC 700699))", "experiment": "Inhibition of CrtN in vancomycin-intermediate methicillin-resistant Staphylococcus aureus Mu50 assessed as bacterial survival after 6 hrs by human whole blood killing assay (reference value: 8.66%)", "conditions": "Staphylococcus aureus subsp. aureus Mu50", "outline": "(§2)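 Overnight cultures spun, resuspended in sterile PBS at 1 × 10⁷ CFU/mL, then mixed 1:10 with fresh whole blood from healthy human volunteers (final 1 × 10⁶ CFU/mL). Incubated 6 h at 37 °C; surviving CFU counted by plating dilutions on TSA. Two independent experiments.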"}, "[4]": {"molecular_target": "T2, 4,4'-diapophytoene desaturase (4,4'-diaponeurosporene-forming) (Staphylococcus aureus (strain Newman)) (UniProt O07855)", "T2 sequence (whole entry)": "T1 sequence (whole entry)", "experiment": "Inhibition of CrtN in methicillin-resistant Staphylococcus aureus USA400 MW2 assessed as bacterial survival at 1 uM after 24 hrs by H2O2 killing assay (reference value: 26.33%)"}, "[5]": {"molecular_target": "T2, 4,4'-diapophytoene desaturase (4,4'-diaponeurosporene-forming) (Staphylococcus aureus (strain Newman))", "experiment": "Inhibition of CrtN in wild type Staphylococcus aureus Newman assessed as decrease in bacterial survival after 6 hrs by human whole blood killing assay relative to control", "conditions": "Staphylococcus aureus subsp. aureus str. Newman", "outline": "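Tubes were incubated 6 h at 37 °C, then serial dilutions were plated on TSA to count surviving CFU. Two independent experiments, compared against vehicle.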"}, "HEK-293T": {"tested_on": "HEK-293T", "experiment": "Cytotoxicity against HEK293T cells assessed as reduction in cell viability after 72 hrs by CCK-8 assay", "format": "functional", "conditions": "Homo sapiens", "outline": "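HepG2 or HEK-293T cells were seeded at 5000 per well and grown 24 h at 37 °C, 5% CO₂. Cells were then exposed to compound for 72 h; compound came from DMSO, diluted in medium to final DMSO <0.4%, with a DMSO-matched vehicle control. Viability was read by 10% CCK-8 for 1 h, absorbance 450 nm, in triplicate.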"}, "[6]": {"molecular_target": "T3, 4,4'-diapophytoene desaturase (4,4'-diaponeurosporene-forming) (Staphylococcus aureus (strain Newman), UniProt O07855)", "T3 sequence (O07855 whole entry)": "T1 sequence (whole entry)", "experiment": "Inhibition of Staphylococcus aureus Newman 6His-tagged CrtN expressed in Escherichia coli BL21(DE3) assessed as 4,4'-diapophytoene accumulation"}, "Staphylococcus aureus [7]": {"tested_on": "Staphylococcus aureus", "experiment": "Growth inhibition of methicillin/linezolid-resistant Staphylococcus aureus NRS271 at 0.2 mM incubated for overnight", "format": "functional, organism-based", "outline": "(§3)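 Overnight cultures washed in PBS and diluted in TSB to OD600 ~1.0. Inoculated to a final OD600 of about 0.05 into TSB containing compound (0.2 or 0.05 mM, from a 20 mM DMSO stock) or DMSO growth control, overlaid with paraffin wax. OD600 read every 30 min during overnight incubation at 37 °C.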"}, "Staphylococcus aureus [8]": {"tested_on": "Staphylococcus aureus", "experiment": "Growth inhibition of methicillin-resistant Staphylococcus aureus USA300 LAC at 0.2 mM incubated for overnight", "format": "functional, organism-based", "outline": "as §3"}, "Staphylococcus aureus [9]": {"tested_on": "Staphylococcus aureus", "experiment": "Antibacterial activity against vancomycin-intermediate methicillin-resistant Staphylococcus aureus Mu50 infected in BALB/c mouse assessed as decrease in bacterial survival in mouse kidney at 0.1 to 0.4 mg, ip bid administered 4.5 days before 24 hrs bacterial infection measured after 90 hrs", "format": "functional, organism-based", "outline": "(§4)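 6–8-week-old female BALB/c mice (SPF) dosed intraperitoneally twice daily over 4.5 d at 0.1 or 0.4 mg/bid. Pre-treatment started before infection; post-treatment started 6 h after infection. Vancomycin and linezolid controls given as pre-treatment at 0.4 mg/bid. Retro-orbital inoculation: Mu50 1.1 × 10⁹ CFU, NRS271 1.8 × 10⁸ CFU. Kidneys and livers homogenised in PBS/0.01% Triton X-100 and plated on TSA for CFU.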"}, "Staphylococcus aureus [10]": {"tested_on": "Staphylococcus aureus", "experiment": "Antibacterial activity against wild type Staphylococcus aureus Newman infected in BALB/c mouse assessed as decrease in bacterial survival in mouse liver at 0.4 mg, ip bid administered 4.5 days before 12 hrs bacterial infection measured after 90 hrs relative to control", "format": "functional"}, "[11]": {"molecular_target": "T2, 4,4'-diapophytoene desaturase (4,4'-diaponeurosporene-forming) (Staphylococcus aureus (strain Newman))", "experiment": "Inhibition of CrtN in methicillin-resistant Staphylococcus aureus USA300 LAC assessed as bacterial survival after 6 hrs by human whole blood assay (reference value: 14.33%)", "outline": "as §2"}, "Staphylococcus aureus [12]": {"tested_on": "Staphylococcus aureus", "experiment": "Growth inhibition of wild type Staphylococcus aureus Newman at 0.2 mM incubated for overnight", "format": "functional, organism-based", "outline": "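A 20 mM DMSO stock was diluted in TSB to 0.2 mM final, with a DMSO growth control. Dilutions were overlaid with paraffin and held 4 h at 37 °C. Overnight cultures were PBS-washed and added to a final OD600 ≈ 0.05. Plates were incubated overnight at 37 °C with OD600 read every 30 min.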"}, "[13]": {"molecular_target": "T2, 4,4'-diapophytoene desaturase (4,4'-diaponeurosporene-forming) (Staphylococcus aureus (strain Newman))", "experiment": "Inhibition of CrtN in methicillin-resistant Staphylococcus aureus USA400 MW2 assessed as bacterial survival after 6 hrs by human whole blood killing assay (reference value: 23.33%)", "outline": "as §2"}, "Staphylococcus aureus [14]": {"tested_on": "Staphylococcus aureus", "experiment": "Antibacterial activity against wild type Staphylococcus aureus Newman infected in BALB/c mouse assessed as decrease in bacterial survival in mouse kidney at 0.1 to 0.4 mg, ip bid administered 4.5 days before 24 hrs bacterial infection measured after 90 hrs", "format": "functional, organism-based", "outline": "as §1"}, "Staphylococcus aureus [15]": {"tested_on": "Staphylococcus aureus", "experiment": "Antibacterial activity against methicillin/linezolid-resistant Staphylococcus aureus NRS271 infected in BALB/c mouse assessed as decrease in bacterial survival in mouse liver at 0.1 to 0.4 mg, ip bid administered 4.5 days before 24 hrs bacterial infection measured after 90 hrs", "format": "functional, organism-based", "outline": "as §4"}}, "note": "The source made the active and inactive calls. The rule behind the calls is not given here.", "data": [{"smiles": "CN(C/C=C/C=C/c1ccc(C(F)(F)F)cc1F)Cc1ccc2c(c1)OCO2.Cl", "values": [{"measurement": "Survival", "setting": "[1]", "value": 2, "unit": "%"}, {"measurement": "Activity", "setting": "Staphylococcus aureus [2]", "value": 1.9, "unit": "deltalog10CFU"}, {"measurement": "Survival", "setting": "[3]", "value": 0.28, "unit": "%"}, {"measurement": "Survival", "setting": "[4]", "value": 2.33, "unit": "%"}, {"measurement": "fold change (FC)", "setting": "[5]", "value": 10.9}, {"measurement": "CC50", "setting": "HEK-293T", "value": 92.6, "unit": "µM"}, {"measurement": "IC50", "setting": "[6]", "value": 0.408, "unit": "µM"}, {"measurement": "growth inhibition (GI)", "setting": "Staphylococcus aureus [7]", "value": "inactive"}, {"measurement": "growth inhibition (GI)", "setting": "Staphylococcus aureus [8]", "value": "inactive"}, {"measurement": "Activity", "setting": "Staphylococcus aureus [9]", "value": "Active"}, {"measurement": "Activity", "setting": "Staphylococcus aureus [10]", "value": 98.74, "unit": "%"}, {"measurement": "Survival", "setting": "[11]", "value": 1.57, "unit": "%"}, {"measurement": "growth inhibition (GI)", "setting": "Staphylococcus aureus [12]", "value": "inactive"}, {"measurement": "Survival", "setting": "[13]", "value": 0.93, "unit": "%"}, {"measurement": "Activity", "setting": "Staphylococcus aureus [14]", "value": "Active"}, {"measurement": "Activity", "setting": "Staphylococcus aureus [15]", "value": "inactive"}]}]}
